Assay results from ChEMBL document CHEMBL1765004 (2011).
Active and inactive are the calls of the source. The calls are words filed in the database; no cut-off is given here.

Assays:
HCT-116 [1] = test: Anticancer activity against human HCT116 cells; format: functional
Procedure, shortened: (§1)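 NCI-DTP 60 cell line screen; GI50 values supplied by NCI-DTP. HCT-116 GI50 for some entries determined instead by a separate group (Henry Ford Hospital). Compounds failing initial single-dose testing at 10 μM (<25% growth inhibition) were not taken to five-dose testing.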

HCT-116 [2] = test: Antimicrofilament activity in human HCT116 cells assessed as loss of microfilament network at 0.5 uM by rhodamine-phalloidin staining; format: functional, cell-based
HCT-116 [3] = test: Antimicrofilament activity in human HCT116 cells assessed as loss of microfilament at 0.1 uM by rhodamine-phalloidin staining; format: functional, cell-based
HCT-116 [4] = test: Antimicrofilament activity in human HCT116 cells assessed as loss of microfilament at 5 uM by rhodamine-phalloidin staining; format: functional, cell-based
HCT-116 [5] = test: Antimicrofilament activity in human HCT116 cells assessed as loss of microfilament at 1 uM by rhodamine-phalloidin staining; format: functional, cell-based
HCT-116 [6] = test: Antimicrofilament activity in human HCT116 cells assessed as loss of microfilament at 0.01 uM by rhodamine-phalloidin staining; format: functional, cell-based
U-251 = test: Anticancer activity against human U251 cells; format: functional; procedure, shortened: as §1
MDA-MB-231 = test: Anticancer activity against human MDA-MB-231 cells; format: functional; procedure, shortened: as §1
LOX IMVI = test: Anticancer activity against human LOXIMVI cells; format: functional; procedure, shortened: as §1
IGROV-1 = test: Anticancer activity against human IGROV1 cells; format: functional; procedure, shortened: as §1
HCT-116 [7] = test: Antimicrofilament activity in human HCT116 cells assessed as loss of microfilament at 0.05 uM by rhodamine-phalloidin staining; format: functional, cell-based
DU-145 = test: Anticancer activity against human DU145 cells; format: functional; procedure, shortened: as §1
NCI-H522 = test: Anticancer activity against human NCI-H522 cells; format: functional; procedure, shortened: as §1
A498 = test: Anticancer activity against human A498 cells; format: functional; procedure, shortened: as §1
HCT-116 [8] = test: Antimicrofilament activity in human HCT116 cells assessed as additional loss of microfilament at 0.1 uM by rhodamine-phalloidin staining; format: functional, cell-based
HCT-116 [9] = test: Antimicrofilament activity in human HCT116 cells assessed as complete loss of microfilament network at 0.5 uM to 5 uM by rhodamine-phalloidin staining
HCT-116 [10] = test: Antimicrofilament activity in human HCT116 cells assessed as total loss of microfilament network at 0.5 uM by rhodamine-phalloidin staining; format: functional, cell-based
HCT-116 [11] = test: Antimicrofilament activity in human HCT116 cells assessed as total loss of microfilament network at 1 uM by rhodamine-phalloidin staining; format: functional, cell-based
HCT-116 [12] = test: Antimicrofilament activity in human HCT116 cells assessed as total loss of microfilament network at 5 uM by rhodamine-phalloidin staining; format: functional, cell-based
LNCaP = test: Growth inhibition against human LNCAP cells assessed as disruption of actin cytoskeleton; format: functional
PC-3 = test: Growth inhibition against human PC3 cells assessed as disruption of actin cytoskeleton; format: functional
[13] = Growth inhibition against human TSU-Pr1 cells assessed as disruption of actin cytoskeleton; format: functional
HCT-116 [14] = test: Cytotoxicity against human HCT116 cells assessed as time required to kill 90% of tumor cells at 0.004 uM by clonogenic assay; format: functional
Procedure, shortened: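 Clonogenic assay: HCT-116 seeded at 200–20 000 cells per 60 mm dish in RPMI + 10% FBS. Drug was given at 1 mg/mL and 10-fold dilutions for 2 h or 24 h, then replaced with drug-free medium, or given continuously. After 7 days colonies were stained with methylene blue and those of ≥50 cells counted, normalized to untreated control. Repeats spanned 100–0.1% survival; endpoint was 90% kill.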

HCT-116 [15] = test: Antimicrofilament activity in human HCT116 cells assessed as complete loss of microfilament network at GI50 concentration by rhodamine-phalloidin staining; format: functional, cell-based
HCT-116 [16] = test: Antimicrofilament activity in human HCT116 cells assessed as additional loss of microfilament at 5 uM by rhodamine-phalloidin staining; format: functional, cell-based
HCT-116 [17] = test: Antimicrofilament activity in human HCT116 cells assessed as additional loss of microfilament at 1 uM by rhodamine-phalloidin staining; format: functional, cell-based
HCT-116 [18] = test: Antimicrofilament activity in human HCT116 cells assessed as additional loss of microfilament network at 0.5 uM by rhodamine-phalloidin staining; format: functional, cell-based
HCT-116 [19] = test: Anticancer activity against human HCT116 cells at 10 uM; format: functional

Compound | GI50 (HCT-116 [1]) | Activity (HCT-116 [2]) | Activity (HCT-116 [3]) | Activity (HCT-116 [6]) | GI50 (U-251) [nM] | GI50 (MDA-MB-231) | GI50 (LOX IMVI) [nM] | GI50 (IGROV-1) [nM] | Activity (HCT-116 [7]) | GI50 (DU-145) [nM] | GI50 (NCI-H522) [nM] | GI50 (A498) [nM] | further results
C/C(=C\[C@H](C)C[C@H](C)O)C[C@H](C)C(=O)N[C@@H](C)C(=O)N(C)[C@H](Cc1c(Br)[nH]c2ccccc12)C(=O)N[C@H](CC(=O)O)c1ccc(O)cc1 [JASPLAKINOLIDE Z1] | 13700 nM | Active | inactive | inactive | 600 | 2500 nM | 280 | 1760 | inactive | 18800 | 120 |  | Activity (HCT-116 [4]): inactive; Activity (HCT-116 [5]): inactive
C/C1=C\[C@H](C)C[C@H](C)OC(=O)C[C@H](c2ccc(O)c(O)c2)NC(=O)[C@@H](Cc2c(Br)[nH]c3ccccc23)N(C)C(=O)[C@H](C)NC(=O)[C@@H](C)C1 | 70 nM |  |  | inactive | 40 | 90 nM | 7 | 30 | Active | 80 | 60 | 10 | Activity (HCT-116 [8]): Active; Activity (HCT-116 [9]): Active; Activity (HCT-116 [10]): Active; Activity (HCT-116 [11]): Active; Activity (HCT-116 [12]): Active
C/C1=C\[C@H](C)C[C@H](C)OC(=O)C[C@H](c2ccc(O)cc2)NC(=O)[C@@H](Cc2c(Br)[nH]c3ccccc23)N(C)C(=O)[C@H](C)NC(=O)[C@@H](C)C1 [JASPAMIDE] | 40 nM |  | inactive | inactive | 70 | 10 nM | 10 | 20 | inactive | 30 | 30 | 30 | GI50 (LNCaP): 41000 nM; GI50 (PC-3): 65000 nM; Activity (HCT-116 [9]): Active; GI50 [13]: 170000 nM; Activity (HCT-116 [10]): Active; Time (HCT-116 [14]): 7 days; Activity (HCT-116 [11]): Active; Activity (HCT-116 [12]): Active
CCOC(=O)C[C@@H](NC(=O)[C@@H](Cc1c(Br)[nH]c2ccccc12)N(C)C(=O)[C@H](C)NC(=O)[C@@H](C)C/C(C)=C/[C@H](C)C[C@H](C)O)c1ccc(O)cc1 | 280 nM | Active | inactive | inactive | 50 | 740 nM | 160 | 170 | inactive | 3720 | 40 | 440 | Activity (HCT-116 [15]): Active; Activity (HCT-116 [16]): Active; Activity (HCT-116 [17]): Active
C/C1=C\[C@H](C)C[C@H](C)OC(=O)C[C@H](c2ccc(O)cc2)NC(=O)[C@@H](Cc2c(Br)[nH]c3cc(Br)ccc23)N(C)C(=O)[C@H](C)NC(=O)[C@@H](C)C1 [JASPLAKINOLIDE R1] | 60 nM |  | inactive | inactive | 30 | 90 nM | 40 | 30 | inactive | 310 | 3 | 40 | Activity (HCT-116 [9]): Active; Activity (HCT-116 [10]): Active; Activity (HCT-116 [11]): Active; Activity (HCT-116 [12]): Active
C=C1C[C@H](C)C(=O)N[C@@H](C)C(=O)N(C)[C@H](Cc2c(Br)[nH]c3ccccc23)C(=O)N[C@@H](c2ccc(O)cc2)CC(=O)O[C@@H](C)C[C@@H](C)C1=O [JASPLAKINOLIDE B] | 140 nM |  | Active | inactive |  | 40 nM |  |  | inactive |  |  |  | Activity (HCT-116 [15]): Active; Activity (HCT-116 [16]): Active; Activity (HCT-116 [18]): Active; Activity (HCT-116 [17]): Active
C/C1=C\[C@H](C)C[C@H](C)OC(=O)/C=C(/c2ccc(O)c(O)c2)NC(=O)[C@@H](Cc2c(Br)[nH]c3ccccc23)N(C)C(=O)[C@H](C)NC(=O)[C@@H](C)C1 | 3840 nM | Active | inactive | inactive |  | 2320 nM |  |  | inactive |  |  |  | Activity (HCT-116 [4]): inactive; Activity (HCT-116 [5]): inactive
C/C1=C\[C@H](C)C[C@H](C)OC(=O)C[C@H](c2ccc(O)cc2)NC(=O)[C@@H](Cc2c(Br)[nH]c3ccccc23)N(C)C(=O)[C@H](C)NC(=O)CC1 [JASPLAKINOLIDE F] | 110 nM |  |  |  | 50 | 260 nM | 30 | 20 |  | 290 | 610 | 210 | 
C/C1=C\[C@H](C)C[C@H](C)OC(=O)C[C@H](c2ccc(O)cc2)NC(=O)[C@@H](Cc2c(Br)[nH]c3ccccc23)NC(=O)[C@H](C)NC(=O)[C@@H](C)C1 [JASPLAKINOLIDE M] | 130 nM |  |  |  | 60 | 210 nM | 20 | 30 |  | 250 | 200 | 170 | 
C/C(=C\[C@H](C)C[C@H](C)OC(=O)CC(=O)c1ccc(O)c(O)c1)C[C@H](C)C(=O)N[C@@H](C)C(=O)N(C)[C@H](Cc1c(Br)[nH]c2ccccc12)C(N)=O | inactive |  | inactive | inactive |  | inactive |  |  | inactive |  |  |  | Activity (HCT-116 [4]): inactive; inhibition at 10 µM (HCT-116 [19]): < 25%; Activity (HCT-116 [5]): inactive
CC[C@@H]1NC(=O)[C@@H](C)C/C(C)=C/[C@H](C)C[C@H](C)OC(=O)C[C@H](c2ccc(O)cc2)NC(=O)[C@@H](Cc2c(Br)[nH]c3ccccc23)N(C)C1=O [JASPLAKINOLIDE D] | 20 nM |  |  |  | 10 | 20 nM | 3 | 8 |  | 20 | 30 | 2 | 
C/C1=C\[C@H](C)C[C@H](C)OC(=O)C[C@H](c2ccc(O)cc2)NC(=O)[C@@H](Cc2c[nH]c3ccccc23)N(C)C(=O)[C@H](C)NC(=O)[C@@H](C)C1 [JASPLAKINOLIDE Q] | 50 nM |  |  |  | 30 | 70 nM | 20 | 10 |  | 100 | 160 | 80 | 
C/C(=C\[C@H](C)C[C@H](C)O)C[C@H](C)C(=O)N[C@@H](C)C(=O)N(C)[C@H](Cc1c(Br)[nH]c2ccccc12)C(N)=O | 11100 nM | Active | inactive | inactive |  | 22300 nM |  |  | inactive |  |  |  | Activity (HCT-116 [4]): inactive; Activity (HCT-116 [5]): inactive
COC(=O)C[C@@H](NC(=O)[C@@H](Cc1c(Br)[nH]c2ccccc12)N(C)C(=O)[C@H](C)NC(=O)[C@@H](C)C/C(C)=C/[C@H](C)C[C@H](C)O)c1ccc(O)cc1 | 270 nM | Active | inactive | inactive |  |  |  |  | inactive |  |  |  | Activity (HCT-116 [16]): Active; Activity (HCT-116 [17]): Active
